Values after ≈ are worked out from the molar mass of the structure shown.
Columns and labels:
[1] = Solubility studies of CoQ10 in water by HPLC; assay type: physicochemical
Method in brief: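 The powder was mixed with an equal volume of water to give a supersaturated solution. It was shaken at 200 rpm in a 25 °C water bath for 24 h. CoQ10 was measured by HPLC on a C8 column at 45 °C with methanol at 1 mL/min, against a 0.05–25 μg/mL standard curve. Triplicate independent experiments; mean ± SD.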

[2] = In vivo bioavailability study, plasma CoQ10 after oral administration to rats; conditions: male, SD, rat, 15 mg/kg
Method in brief: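 Six-week-old SPF male rats (180–200 g), acclimatised ≥3 days at 23–25 °C with a 12 h light/dark cycle, n = 5 per group, fasted 12 h. Oral 15 mg/kg dose in 0.5% (w/v) sodium CMC. Tail-vein blood at 0, 0.5, 1, 2, 4, 8, 12 and 24 h. Plasma extracted with n-propanol and assayed by HPLC against a 0–3000 ng/mL plasma standard curve. Non-compartmental model; AUC by linear trapezoid.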

Compound `COC1=C(OC)C(=O)C(C/C=C(\C)CC/C=C(\C)CC/C=C(\C)CC/C=C(\C)CC/C=C(\C)CC/C=C(\C)CC/C=C(\C)CC/C=C(\C)CC/C=C(\C)CCC=C(C)C)=C(C)C1=O` [CoQ10, Coenzyme Q10] has a solubility at 24 h [1] of 2.3 µg/mL (≈ 2.66 µM), an AUC(0-t) [2] of 196 ± 96.9 ng·h/mL and a Cmax [2] of 50.3 ± 5.7 ng/mL. It also gave a Tmax ([2]; Tmax, rats, oral, n = 5, plasma CoQ10) of roughly 1 h.

Reference: PMC12145421 (NPJ Science of Food, 2025)
